Source: ChEMBL document CHEMBL1136777, “Synthesis, anticancer activity, and inhibition of tubulin polymerization by conformationally restricted analogues of lavendustin A” (J Med Chem, 2003)

Experiments:
[1] = test system: UACC-62; assay: Antiproliferative activity against human melanoma UACC-62 cell line; type: functional
How it was run: (§1)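 Adherent lines grown in RPMI 1640 with 5% fetal bovine serum and 2 mM L-glutamine, plated at 5000–40 000 cells/well and preincubated 24 h. Five drug concentrations were added for 48 h at 37 °C. Cells were fixed with cold TCA (10% final), stained with sulforhodamine B, and read at 515 nm. GI50 is the concentration giving 50% reduction in net protein increase relative to time-zero wells.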

[2] = test system: HCT-116; assay: Antiproliferative activity against human colon HCT116 cell line; type: functional; how it was run: as §1
[3] = test system: OVCAR-3; assay: Antiproliferative activity against human ovarian OVCAR-3 cell line; type: functional; how it was run: as §1
[4] = test system: DU-145; assay: Antiproliferative activity against human prostate DU-145 cell line; type: functional; how it was run: as §1
[5] = test system: SN12C; assay: Antiproliferative activity against human renal SN12C cell line; type: functional; how it was run: as §1
[6] = test system: HOP-62; assay: Antiproliferative activity against human lung HOP-62 cell line; type: functional; how it was run: as §1
[7] = Mean graph midpoint for growth inhibition of all human cancer cells was determined; type: functional, Cancer cell lines; design: unit: µM
How it was run: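 Average of GI50 values over about 55 cell lines from the 48-h sulforhodamine B growth assay. Test range was 10^-4 to 10^-8 M, and values beyond it were set to those limits. Compounds with a first MGM of 10 μM or less were tested a second time and a standard deviation was calculated.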

[8] = test system: SF-539; assay: Antiproliferative activity against human CNS SF-539 cell line; type: functional; how it was run: as §1
[9] = biological target: Tubulin (Bos taurus, UniProt Q6B856+Q862F3); assay: Inhibition of tubulin polymerization was determined at 1.2 mg/mL concentration; type: functional
[10] = test system: MDA-MB-435 (Homo sapiens); assay: Antiproliferative activity against human breast MDA-MB-435 cell line
[11] = test system: CCRF-CEM; assay: Antiproliferative activity against human leukemia CCRF-CEM cell line; type: functional
How it was run: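 Suspension leukemia line grown in RPMI 1640 with 5% fetal bovine serum and 2 mM L-glutamine and preincubated 24 h. Drug was given at five concentrations for 48 h at 37 °C. Settled cells were fixed with 80% TCA (16% final), stained with sulforhodamine B, and read at 515 nm. GI50 was set at 50% reduction in net protein increase versus time-zero wells.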

Sequence of Tubulin (Q6B856 whole entry): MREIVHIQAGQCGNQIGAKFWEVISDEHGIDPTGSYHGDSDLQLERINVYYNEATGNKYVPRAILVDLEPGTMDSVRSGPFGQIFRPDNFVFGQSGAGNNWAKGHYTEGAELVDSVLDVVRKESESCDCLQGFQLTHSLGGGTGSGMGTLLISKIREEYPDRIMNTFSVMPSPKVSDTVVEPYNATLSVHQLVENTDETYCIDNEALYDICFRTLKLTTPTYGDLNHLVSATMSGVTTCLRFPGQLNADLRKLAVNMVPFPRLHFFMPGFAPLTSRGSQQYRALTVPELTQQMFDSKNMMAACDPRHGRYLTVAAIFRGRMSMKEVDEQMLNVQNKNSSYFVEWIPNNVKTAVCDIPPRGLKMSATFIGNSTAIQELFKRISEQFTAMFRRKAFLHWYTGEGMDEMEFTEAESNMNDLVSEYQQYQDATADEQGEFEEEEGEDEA
Sequence of Tubulin (Q862F3 whole entry): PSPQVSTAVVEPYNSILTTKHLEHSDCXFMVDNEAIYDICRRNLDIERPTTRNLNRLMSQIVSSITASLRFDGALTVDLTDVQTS

Structure (SMILES)	GI50 [1] [µM]	GI50 [2] [µM]	GI50 [3] [µM]	GI50 [4] [µM]	GI50 [5] [µM]	GI50 [6] [µM]	MGM [7]	GI50 [8] [µM]	IC50 [9] [µM]	GI50 [10] [µM]	GI50 [11] [µM]
COC(=O)c1cc(/C=C\c2cc(OC)ccc2OC)ccc1OC	14.8	20.1	4.9	18.1	30.2	32.9	15.5	10.6	> 40	10.9	–
O=C(NCCc1ccccc1)c1cc(CCc2cc(O)ccc2O)ccc1O	11	12.5	4.4	14.5	49.8	13.9	6.4	–	5.5	3.9	–
COC(=O)c1cc(C#Cc2cc(OC)ccc2OC)ccc1OC	29.3	37.7	13.6	43.6	37.9	–	30.9	81.1	> 40	> 100	36.8
CCCCCCNC(=O)c1cc(/C=C/c2cc(O)ccc2O)ccc1O	–	–	–	–	–	–	–	–	5	–	–
O=C(NCCc1ccccc1)c1cc(/C=C/c2cc(O)ccc2O)ccc1O	2	1.8	2.9	10.1	5.1	9.3	3.8	2.4	4	4	2.1
O=C(NCCc1ccc(F)cc1)c1cc(/C=C/c2cc(O)ccc2O)ccc1O	2.1	1.9	2.7	11	5.6	8.8	3.5	2.2	2.9	3.8	1.8
COc1ccc(OC)c(CC(=O)c2ccc(O)c(C(=O)NCCc3ccc(F)cc3)c2)c1	4	4	1.4	1.7	4.3	1.5	3.6	–	1.4	0.6	2.4
COc1ccc(OC)c(CCc2ccc(O)c(C(=O)NCCc3ccc(F)cc3)c2)c1	6.6	5.3	3.2	4.2	15.8	15	6.9	3.2	1.4	0.5	3.2
CCCCCCNC(=O)c1cc(C#Cc2cc(OC)ccc2OC)ccc1OC	56.8	6.9	> 100	> 100	> 100	11.8	31.6	> 100	> 40	> 100	7.9
O=C(NCCc1ccc(F)cc1)c1cc(NCc2cc(O)ccc2O)ccc1O	7.8	9.2	11	18	7.7	12	0.35	9.2	6.4	13	0.29
O=C(NCCc1ccccc1)c1cc(/C=C\c2cc(O)ccc2O)ccc1O	2.1	3.5	1	1.8	6.8	3	1.4	1.6	5.4	1.7	0.2
COc1ccc(OC)c(C#Cc2ccc(OC)c(C(=O)NCCc3ccc(F)cc3)c2)c1	6	4.7	–	> 100	> 100	4.9	11.5	–	> 40	1.2	4.7
COc1ccc(OC)c(C#Cc2ccc(OC)c(C(=O)O)c2)c1	22.6	32.3	24.4	26.9	38.2	25.6	18.6	38.5	> 40	8.8	55
O=C(NCCc1ccccc1)c1cc(C#Cc2cc(O)ccc2O)ccc1O	1.9	10.5	2.8	12.7	5.7	10.3	3.8	9.6	3.7	2.9	0.3
CCCCCCNC(=O)c1cc(CCc2cc(O)ccc2O)ccc1O	3.3	3.6	2.4	7.4	2.2	7.4	4.4	2.2	6.2	3.2	5.1
COc1ccc(OC)c(/C=C\c2ccc(OC)c(C(=O)NCCc3ccc(F)cc3)c2)c1	3.5	3.8	4.2	> 100	6.4	8.1	4.5	5.9	> 40	2.1	3.4
CCCCCCNC(=O)c1cc(/C=C\c2cc(OC)ccc2OC)ccc1OC	25	21.1	16.1	45.6	63.1	31.9	16.6	23.6	> 40	10.3	24.7
COc1ccc(OC)c(/C=C\c2ccc(OC)c(C(=O)NCCc3ccccc3)c2)c1	16.4	47.3	5	> 100	> 100	> 100	38.9	> 100	> 40	3	12.3
COc1ccc(OC)c(C#Cc2ccc(OC)c(C(=O)NCCc3ccccc3)c2)c1	24.4	12	6.7	> 100	> 100	> 100	40.7	> 100	> 40	2.5	–
CCCCCCNC(=O)c1cc(/C=C\c2cc(O)ccc2O)ccc1O	5.8	3.9	1.7	10.5	11.6	8.3	4.1	3.3	4.2	4.5	1.2
